The species entered for experiment [1] is Mus musculus. Description: Inhibition of imidazole receptor 2 in mouse hippocampal neurons assessed as reduction in tPA-induced Erk1/2 activation at 30 uM pre-incubated for 4 hrs before tPA stimulation by ELISA. Conditions: Hippocampus. In short, it runs like this: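 Primary mouse hippocampal neurons were stimulated with tPA (20 μg/mL, 1 h) with or without compound at 30 μM. Phospho-Erk1/2 was measured by ELISA with a phospho-specific antibody and normalized to total Erk1/2. Untreated cultures set the lower limit and tPA alone the upper limit.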
A general note: ELISA stands for enzyme-linked immunosorbent assay.

In experiment [2] the test system is Hippocampal neuron. Kind of experiment: (§1) Neuroprotective activity in mouse hippocampal neurons assessed as Abeta-induced neuronal apoptosis at 30 uM pre-incubated for 4 hrs before Abeta challenge for 72 hrs by TUNEL assay (reference value: 100%). In kind it is functional. The note with it: Hippocampus. The gist of the method: (§2)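 Aggregated Aβ (20 μM, 72 h) was applied to primary mouse hippocampal neurons with or without compound at 30 μM. Apoptosis was scored by TUNEL as the percentage of positive nuclei among total nuclei, referred to Aβ alone (100%). Medium-only cells were the negative control and DNase the positive control. n = 4, mean ± SEM, two-tailed Student's test.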

The nature of experiment [3]: Inhibition of radioligand binding to N-methyl D-aspartate receptor phencyclidine binding site at 10 uM. In short, it runs like this:
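Radioligand binding panel. Values are average percentages of inhibition of specific binding, measured against potent standard ligands for each target.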

Experiment [4] is filed under the species Rattus norvegicus. Kind of experiment: Displacement of [3H]2-BFI from rat imidazole receptor 2 in rat whole brain at 10 uM in presence of 1 uM yohimbine. Background: Displacement assays read how much labelled ligand stays bound in the presence of the test substance.
The species entered for experiment [5] is Rattus norvegicus. Description: Displacement of [3H]idazoxan from rat cerebral cortex imidazole receptor 2 at 10 uM in presence of 1 uM yohimbine. The class given is tissue-based.
For experiment [6], the system named is Hippocampal neuron. Description: Neuroprotective activity against Abeta-induced neuronal apoptosis in mouse hippocampal neurons assessed as reduction in DNA fragmentation at 30 uM pre-incubated for 4 hrs before Abeta challenge for 72 hrs by immunofluorescence microscopy. The class given is functional, tissue-based. Conditions: Hippocampus. The gist of the method: (§3)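 Primary mouse hippocampal neurons were exposed to Aβ (20 μM, 72 h) alone or with compound. Double immunofluorescence microscopy was then run for DNA fragmentation (TUNEL, green) and total neuronal nuclei (NeuN, red), with merged images. DNase-treated cells served as positive control.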

Experiment [7] in a line: as §1. In kind it is functional, Hippocampus, Hippocampal neuron. In short, it runs like this: as §2
For experiment [8], the system named is Hippocampal neuron. Kind of experiment: Neuroprotective activity against Abeta-induced neuronal apoptosis in mouse hippocampal neurons assessed as reduction in total neuronal nuclei level at 30 uM pre-incubated for 4 hrs before Abeta challenge for 72 hrs by immunofluorescence microscopy. In kind it is functional, tissue-based. The note with it: Hippocampus. In short, it runs like this:
as §3

By inhibition is commonly meant how much of the control response was suppressed.

Active and inactive are the calls of the source. No cut-off for these calls is given here.

Turning to `c1ccc(C2NCCc3sccc32)cc1` (configuration not stated), the “inhibition of tPA-induced Erk1/2 activation (active/inactive call)” value (shortened to “inhibition … (active/inactive call)”) in experiment [1] was “Active”. In addition, the outcome in experiment [2] was Active.
On to `c1ccc(C2NCCc3ccccc32)cc1` (configuration not stated), for which the “inhibition … (active/inactive call)” value in experiment [1] is “Active”. Moreover, the inhibition in experiment [3] turned out to be 69%. Further, in experiment [2], the result was inactive.
`c1csc(C2NCCc3ccccc32)c1` (configuration not stated): the “inhibition … (active/inactive call)” value in experiment [1] is “Active”. Further, the result in experiment [2] was Active.
With `C[C@]12N[C@H](Cc3ccccc31)c1ccccc12`, the inhibition entry in experiment [1] is “Active”. Also, in experiment [3], the inhibition was determined as 98%.
With `CN1CCn2cccc2C1c1ccccc1` (configuration not stated), in experiment [1], the “inhibition … (active/inactive call)” value was “Active”. For the same compound, the outcome in experiment [2] was Active.
Consider `c1ccc(-c2ncc3cc(-n4ccnc4)ccc3n2)cc1`, for which the inhibition in experiment [4] came to 92%; in experiment [5] it was 66%.
For `CN1Cc2ccccc2C2CCc3ccccc3C21` (configuration not stated), the “inhibition … (active/inactive call)” value in experiment [1] is “Active”. The result in experiment [2] was inactive.
Turning to `CC12CC3CC(C)(C1)CC(N)(C3)C2` [MEMANTINE], the “inhibition … (active/inactive call)” value in experiment [1] is “Active”. The outcome in experiment [6] and in experiment [8] was Active. The same compound yielded an inhibition in experiment [3] of 92%. Further, the Activity in experiment [7] turned out to be 42.3%.
For the compound `CN1CCCC2(CCCNC2)C1` (configuration not stated), the “inhibition … (active/inactive call)” value in experiment [1] was “Active”. In addition, in experiment [2], the outcome was inactive.

Source of the values: ChEMBL document CHEMBL2176910, “Identification of small molecule inhibitors of amyloid β-induced neuronal apoptosis acting through the imidazoline I(2) receptor” (J Med Chem, 2012).
